From ChEMBL document CHEMBL1212856, “Anti-Plasmodium activity of imidazolium and triazolium salts” (Bioorg Med Chem, 2010) come the findings set out here.

For orientation: IC50 means the concentration needed to halve the response being measured.

SMILES strings stand for the structures.

One assay has as its system Plasmodium falciparum. The assay is described as follows: Antiplasmodial activity against Plasmodium falciparum 3D7 after 72 by LDH assay. In kind it is functional, organism-based. The method, boiled down: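 Non-synchronous chloroquine-sensitive P. falciparum culture at 2% hematocrit and 2% parasitemia, in RPMI-10Pf with twofold serial compound dilutions from a 10 mg/mL DMSO stock. Incubated 72 h at 37 °C under 95% N₂, 3% CO₂, 2% O₂. Resuspended samples went into parasite-specific LDH mix, read at 595 nm after 1 h. IC50 by non-linear regression; mean ± standard error of four independent determinations.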

The subject of a further assay is CHO. Put plainly: Cytotoxicity against CHO cells after 48 hrs by MTT assay. In kind it is cell-based. The note with it: Cricetulus griseus. Put shortly: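 CHO cells in RPMI-1640 with 10% fetal calf serum, 25 mM HEPES and gentamicin, grown to 50% confluency before dosing. Dilution series made from a 10 mg/mL DMSO stock, with DMSO-alone controls. After 48 h the medium was replaced with […] for 30 min.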

`Brc1ccc(C[n+]2ccn(Cc3ccccc3)c2)cc1`: in the assay on Plasmodium falciparum, it took 2.9 µM to reach half-maximal inhibition (IC50). That is a single-digit micromolar value.

For `c1ccc2cc(Cn3cc[n+](Cc4ccc5ccccc5c4)c3)ccc2c1`, the figures for the IC50 in the assay on CHO and with Plasmodium falciparum were 27 µM and 0.9 µM, respectively. Take `COc1ccc(Cn2cc[n+](Cc3ccc(OC)cc3)c2)cc1`: the results for the half-inhibitory concentration (IC50) in the assay on CHO and in the assay on Plasmodium falciparum were 30.6 µM and 5 µM, respectively. Taken in the same sequence, the figures for `C[n+]1cn(CC(=O)CCc2ccccc2)nc1-c1ccccc1` were 237 µM and 3.4 µM. On to `C[n+]1c(-c2ccccc2)nn(CC(=O)CCc2ccccc2)c1-c1ccccc1`, for which the results for the 50% inhibitory concentration (IC50) in the assay on CHO and with Plasmodium falciparum were 143 µM and 0.1 µM, respectively. Taken in the same sequence, the figures for `O=C(Cn1c[n+](CC(=O)c2ccc(Br)cc2)cn1)c1ccc(Br)cc1` were 20.9 µM and 10.9 µM. In the case of `CSc1nn(-c2ccccc2)c(C)[n+]1-c1ccccc1`, the figures for the concentration for half-maximal inhibition (IC50) in the assay on CHO and in the assay on Plasmodium falciparum were 307 µM and 3.1 µM, respectively.

Regarding `Brc1ccccc1Cn1cc[n+](Cc2ccccc2Br)c1`, in the assay on Plasmodium falciparum, the IC50 turned out to be 1.4 µM.

Turning to `O=C(Cn1cc[n+](CC(=O)c2ccc(Cc3ccccc3)cc2)c1)c1ccc(Cc2ccccc2)cc1`, the figures for the IC50 in the assay with CHO and with Plasmodium falciparum were 4.3 µM and 0.5 µM, respectively.

The compound `Clc1ccccc1Cn1cc[n+](Cc2ccccc2Cl)c1` registered a half-maximal inhibitory concentration (IC50) in the assay with Plasmodium falciparum of 2 µM. For the compound `O=C(Cn1c[n+](Cc2ccccc2)cn1)c1ccccc1`, the IC50 in the assay on CHO turned out to be 261 µM; in the assay with Plasmodium falciparum, 73 µM. The corresponding values for `Ic1ccc(Cn2cc[n+](Cc3ccc(I)cc3)c2)cc1` are 33 µM and 0.35 µM. As for `c1ccc(Cn2cc[n+](Cc3ccccc3)c2)cc1`, in the assay with Plasmodium falciparum, half-maximal inhibition (IC50) required 16 µM. The same measure, in the same setting: the result for `Brc1cccc(Cn2cc[n+](Cc3cccc(Br)c3)c2)c1` reads 1.05 µM. With `Fc1ccc(Cn2cc[n+](Cc3ccc(F)cc3)c2)cc1`, the 50% inhibitory concentration (IC50) in the assay with CHO amounted to 56 µM; in the assay on Plasmodium falciparum, 17 µM. The corresponding values for `Brc1ccc(Cn2cc[n+](Cc3ccc4ccccc4c3)c2)cc1` are 27 µM and 0.73 µM. The corresponding values for `O=C(Cn1cncn1)c1ccccc1` are 334 µM and 894 µM. `Clc1ccc(Cn2cc[n+](Cc3ccc(Cl)cc3)c2)cc1`: half-maximal inhibition with Plasmodium falciparum (IC50) was put at 9 µM. Regarding `Brc1ccc(Cn2cc[n+](Cc3ccc(Br)cc3)c2)cc1`, the IC50 turned out to be 172 µM in the assay on CHO and 0.7 µM in the assay on Plasmodium falciparum. The corresponding values for `Fc1c(F)c(F)c(-n2c[n+]3c(n2)CCC3)c(F)c1F` are 303 µM and 89 µM. The corresponding values for `c1nc[nH]n1` [1,2,4-TRIAZOLE] are 1270 µM and 2900 µM.

Regarding `Clc1cccc(Cn2cc[n+](Cc3cccc(Cl)c3)c2)c1`, the 50% inhibitory concentration (IC50) with Plasmodium falciparum came to 3.3 µM. As for `c1c[nH]cn1` [IMIDAZOLE], the IC50 turned out to be 3680 µM with CHO and 368 µM in the assay with Plasmodium falciparum. The corresponding values for `c1ccc(Cn2c[n+](Cc3ccccc3)cn2)cc1` are 74 µM and 100 µM. The corresponding values for `C[n+]1c(-c2ccccc2)nn(Cc2ccc(Br)cc2)c1-c1ccccc1` are 33 µM and 1.68 µM. The corresponding values for `O=C(Cn1cc[n+](CC(=O)c2ccc(Cl)cc2)c1)c1ccc(Cl)cc1` are 53 µM and 2.6 µM. Regarding `C[n+]1c(-c2ccccc2)nn(Cc2ccccc2)c1-c1ccccc1`, the IC50 worked out at 87 µM with CHO and 7.8 µM with Plasmodium falciparum. `CSc1nn(-c2ccccc2)c[n+]1-c1ccccc1`: the IC50 came out at 224 µM with CHO and 69 µM with Plasmodium falciparum. For the compound `O=[N+]([O-])c1ccc(Cn2cc[n+](Cc3ccc([N+](=O)[O-])cc3)c2)cc1`, the IC50 in the assay on Plasmodium falciparum was found to be 9 µM.

Regarding `c1ccc(Cn2cc[n+](Cc3ccc4ccccc4c3)c2)cc1`, in the assay with Plasmodium falciparum, the IC50 was 0.9 µM.
